ROMK primary: modulates human ROMK potassium channel activity. P48048. Tet-inducible ROMK, thallium flux fluorescence; actives lie on both sides. B-score at 10 µM. 130,000 tested, 2% active;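 active = signal ratio slope over the read window, or its plate-corrected B-score, at least 3 SD from the plate mean, either direction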;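 also: B-score of the F/F0 ratio slope over 7 to 12 s after thallium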
Target sequence (P48048 whole entry, looked up): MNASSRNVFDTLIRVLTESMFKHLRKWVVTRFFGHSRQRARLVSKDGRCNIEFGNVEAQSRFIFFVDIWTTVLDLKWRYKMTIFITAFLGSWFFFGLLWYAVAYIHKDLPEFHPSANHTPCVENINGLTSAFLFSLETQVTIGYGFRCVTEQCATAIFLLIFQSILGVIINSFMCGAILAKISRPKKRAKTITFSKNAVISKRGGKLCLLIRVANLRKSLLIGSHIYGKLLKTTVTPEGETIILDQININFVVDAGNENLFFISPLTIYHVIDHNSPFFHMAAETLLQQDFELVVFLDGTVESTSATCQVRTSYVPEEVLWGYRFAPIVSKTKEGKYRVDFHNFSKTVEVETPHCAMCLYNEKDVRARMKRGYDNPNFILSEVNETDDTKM
L major viab: inhibitors of Leishmania major promastigote growth. inhibition, % at 10 µM. 200,000 tested, 9% active. Leishmania major promastigotes, resazurin fluorescence viability. AID 1063; in the data active = inhibition above about 50%;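 also: promastigotes grown with compound for 44 hours at 28 °C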
Diaphorase act: activates diaphorase or chemically reduces, flagging diaphorase assay artifacts; activation factor at 20 µM; AID 1229; 190,000 tested, 0.005% active; Diaphorase/resazurin coupled assay, resorufin fluorescence, 16 min; hits give high values; 1 = vehicle wells, 0 = NADH-free wells;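 active = diaphorase activity raised at least twofold by the compound at 20 µM; inactive = activation factor below 2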
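test system = bacterial diaphorase enzyme (C. kluyveri) | quantity = enzyme 0.07 U/mL final | reagent = NADH substrate 0.114 mM plus resazurin dye 0.1 mM, final | incubation = 16 min enzyme reaction, ambient temperature | buffer or medium = HEPES pH 7.4 buffer with MgCl2 and Tween 20 | signal = fluorescence of resorufin, 544 nm excitation, 590 nm emission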
Diaph inh CS: diaphorase inhibition or chemical oxidation counter-screen | 190,000 tested, 0.69% active | diaphorase resazurin-to-resorufin fluorescence, NADH, 16 min; bacterial (C. kluyveri) enzyme, not human | inhibition, % at 20 µM;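 active = primary screen inhibition at 20 µM above a set limit, cut at about 50% in these data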;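 also: plate controls were DMSO with full reaction for no effect and wells lacking NADH for full effect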
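Test system: diaphorase enzyme from Clostridium kluyveri; amount: diaphorase at 0.14 U/mL in enzyme working solution; detection: fluorescence of resorufin formed from resazurin, Ex 544/Em 590 nm; times: reaction incubation of 16 min at room temperature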
WT yeast gro inh: growth inhibition of WT yeast, mitochondrial fusion screen | inhibition, % at 10 µM | 190,000 tested, 2.1% active | mitochondrial fusion phenotypic screen, WT strain; in the data active = inhibition above about 58%; tested in S. cerevisiae
Cl transport mod: modulates chloride dependent transport by human KCC2; 190,000 tested, 2.2% active; KCC2 cells, thallium flux FluoZin-2 fluorescence; AID 1456; B-score of Tl+ flux slope (higher = more flux/activation; lower = inhibition) at 10 µM; Q9H2X9;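 active = thallium flux slope and its plate-corrected score both differing from the plate sample mean at a set confidence after two filtering rounds, in either direction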;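 also: slope of fluorescence scaled to starting intensity during 10 to 20 s after thallium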
* = called active by the depositor; i = inactive; x = not tested or not shown. Hits are enriched below; roughly 12% of the tested compounds scored in any of these assays.

SMILES | ROMK primary | L major viab | Diaphorase act | Diaph inh CS | WT yeast gro inh | Cl transport mod
CC1(C)CC(=O)C2=C(C1)Nc1ccccc1NC2c1cccnc1 (stereo not given) | x | x | 1.1 | -5 | -2 | x
Cc1ccccc1-n1nc2c(c1NC(=O)/C=C\c1ccc3c(c1)OCO3)CSC2 | -0.013 | 68* | 0.7 | 28 | 32 | 0.2
CCn1c(SCc2cccc(F)c2)nnc1-c1cccnc1 | 2.3 | 8 | 0.8 | 25 | 15 | 0.93
NNc1nc(N)c2c(n1)-c1ccccc1CC21CCCC1 | x | 100* | 0.9 | 13 | -2 | 0.044
CCOCCCNCc1ccc(OCCC(C)C)c(OC)c1 | 0.37 | 85* | 1 | -1 | 1 | 0.47
Cc1ccc(Sc2ccc(CO)cc2[N+](=O)[O-])cc1 | -0.15 | -3 | 1.1 | -15 | 14 | -0.68
CN1C(=O)CSc2ccc(NC(=O)Nc3ccccn3)cc21 | 0.3 | 28 | 1 | 4 | 2 | 0.19
O=C(N/N=C/c1c(O)n(-c2ccc(Cl)cn2)c(=O)c2ccccc12)c1ccncc1 | x | -1 | 0.4 | 59* | 12 | i
Cc1ccc(-c2cc(C(=O)N3N=C(C(F)F)CC3(O)C(F)F)c3ccccc3n2)cc1C (stereo not given) | x | 61* | 0.7 | 28 | 92* | -0.35
Cc1cc(C(=O)COc2cccnc2[N+](=O)[O-])c(C)n1-c1ccccc1 | 0.0048 | 51* | 0.6 | 37 | 5 | 0.15
COc1ccc(/C=N\NC(=O)COc2ccccc2)c(C(=O)O)c1OC | x | -4 | 0.8 | 17 | -23 | 0.24
O=C(Nc1ccccn1)c1cc(-c2cccc(Cl)c2)nc2ccccc12 | -0.76 | 16 | 1 | -5 | 65* | -2.1
O=[N+]([O-])c1cc([N+](=O)[O-])c2c(=Nc3ccccc3)n(-c3ccccc3)n(O)c2c1 | 1.1 | 100* | 0.7 | 31 | 47 | -1
CC1=C[C@H]2OC(=O)[C@@H](C)[C@H]2C[C@@H]2[C@H]1C[C@@H](O)[C@@]2(C)O | x | x | x | x | x | 0.0053
Cc1ccc(CN(Cc2cc3cccc(C)c3[nH]c2=O)C(=S)NCCCN(C)C)cc1 | -2.2 | 62* | 0.9 | 9 | -3 | -0.63
COc1ccc(CNC(=S)N/N=C(\C)c2ccc(OC)cc2)cc1 | x | x | x | x | x | 2
COc1ccc(NC(=O)Cn2c(=O)sc3ccccc32)cc1 | 0.94 | 29 | 0.9 | 10 | -3 | 1.7
O=C(COC(=O)c1ccc(F)cc1)Nc1ccc(Cl)cn1 | x | x | x | x | x | 1.7
Cc1ccc2[nH]c(=O)c(CN(CCO)C(=O)N(C)C)cc2c1 | x | -4 | x | x | x | 0.26
Cc1ccc(NC2=Nc3ccccc3N3C2=Nc2c(c(C)nn2-c2ccccc2)C3c2ccc(O)c(O)c2)cc1 (stereo not given) | x | 86* | 0.8 | 15 | 0 | -0.57
CC1(C)CC(=O)C=C(NCCN2CCN(C(=S)Nc3ccccc3)CC2)C1 | x | x | x | x | x | -0.47
Cc1occc(=O)c1OC(=O)Nc1ccc(Cl)c(Cl)c1 | 0.41 | -2 | 0.9 | 12 | 80* | 0.62
COC(=O)C1=C(C)N(CCc2ccc(OC)c(OC)c2)C(=O)/C1=C\N(C)C | -0.87 | -4 | 0.9 | 11 | 2 | -2.3
Cc1cccc(-n2c(SCC(=O)NCc3ccco3)nc3ccccc3c2=O)c1 | x | 47 | 0.7 | 28 | -7 | -1.2
CC(C)C(CCNC(=O)CN1C(=O)c2ccccc2C1=O)c1ccco1 (stereo not given) | -0.87 | -6 | 0.9 | 10 | 10 | 1.6
SMILES | ROMK primary | L major viab | Diaphorase act | Diaph inh CS | WT yeast gro inh | Cl transport mod
CCCCN(CC)CCCNC(=O)c1csc2c1CCCCC2 | -1.5 | 87* | 0.9 | 5 | -14 | 0.13
COc1ccccc1N(CC(O)Cn1nc(C)cc1C)S(=O)(=O)c1ccccc1 (stereo not given) | x | 3 | 1.1 | -7 | 8 | x
COc1ccc(OC)c(-c2cc(C3CCN(c4ncccc4[N+](=O)[O-])CC3)[nH]n2)c1 | x | 21 | 0.8 | 18 | 50 | -0.54
O=C(Nc1ccc(S(=O)(=O)N2CCN(c3ccccc3)CC2)cc1)c1cccs1 | x | 11 | 0.8 | 17 | 22 | 1
CCOc1ccc(/C=C2\SC(=O)N(CCNC(=O)C3COc4ccccc4O3)C2=O)cc1OC (stereo not given) | -1.7 | 71* | 0.8 | 23 | 9 | 0.83
COc1ccc(Cn2nnnc2C(c2cc3cc(C)ccc3[nH]c2=O)N2CCOCC2)cc1 (stereo not given) | x | -8 | 1 | 2 | -11 | 0.042
